Experimental data published in ChEMBL document CHEMBL3244375, “Hypolipidemic arylthioalkanoic acids” (J Med Chem, 1977).

Legend:
Rattus norvegicus [1] = test: Toxicity in Sprague-Dawley rat assessed as increase in liver weight at 0.125 % compound administered in diet for 14 days relative to control; format: organism-based; conditions: in vivo, po, 336 h
How it was run: (§1)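 Rats fed compound-containing diet ad libitum for 14 days alongside feed-only controls, eight rats per group in the dose-response study. At sacrifice by decapitation, liver removed and weighed. Change from controls scored semi-quantitatively, each + or − sign representing about a 10% change.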

Rattus norvegicus [2] = test: Hypolipidemic activity in Sprague-Dawley rat assessed as reduction in serum cholesterol level at 0.125 % compound administered in diet for 14 days relative to control; format: functional; parameters: scale not given: the % may be the effect or the level left
How it was run: (§2)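 Test compound mixed into feed, given ad libitum to rats for 14 days; controls received feed alone. Rats then weighed and killed by decapitation; blood collected and serum cholesterol and triglycerides measured by previously described methods. Data reported as mg% serum with SD per group, % change versus control; significance by Student's t test. Dose-response groups of eight rats.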

Rattus norvegicus [3] = test: Hypolipidemic activity in Sprague-Dawley rat assessed as reduction in serum triglyceride level at 0.125 % compound administered in diet for 14 days relative to control; format: functional; parameters: scale not given: the % may be the effect or the level left; how it was run: as §2
[4] = Retardation factor of the compound by thin layer chromatography; format: physicochemical
Rattus norvegicus [5] = test: Toxicity in Sprague-Dawley rat assessed as increase in liver weight at 0.25 % compound administered in diet for 14 days relative to control; format: organism-based; conditions: in vivo, po, 336 h; how it was run: as §1
Rattus norvegicus [6] = test: Hypolipidemic activity in Sprague-Dawley rat assessed as reduction in serum cholesterol level at 0.06 % compound administered in diet for 14 days relative to control; format: functional; parameters: scale not given: the % may be the effect or the level left; how it was run: as §2
Rattus norvegicus [7] = test: Hypolipidemic activity in Sprague-Dawley rat assessed as reduction in serum cholesterol level at 0.03 % compound administered in diet for 14 days relative to control; format: functional; parameters: scale not given: the % may be the effect or the level left; how it was run: as §2
Rattus norvegicus [8] = test: Hypolipidemic activity in Sprague-Dawley rat assessed as reduction in serum triglyceride level at 0.25 % compound administered in diet for 14 days relative to control; format: functional; parameters: scale not given: the % may be the effect or the level left; how it was run: as §2
[9] = Toxicity in rat; format: organism-based; conditions: in vivo
[10] = Toxicity in mouse; format: organism-based; conditions: in vivo
Rattus norvegicus [11] = test: Hypolipidemic activity in Sprague-Dawley rat assessed as reduction in serum cholesterol level at 0.25 % compound administered in diet for 14 days relative to control; format: functional; parameters: scale not given: the % may be the effect or the level left; how it was run: as §2
Rattus norvegicus [12] = test: Hypolipidemic activity in Sprague-Dawley rat assessed as reduction in serum triglyceride level at 0.06 % compound administered in diet for 14 days relative to control; format: functional; parameters: scale not given: the % may be the effect or the level left; how it was run: as §2
Rattus norvegicus [13] = test: Hypolipidemic activity in Sprague-Dawley rat assessed as reduction in serum triglyceride level at 0.03 % compound administered in diet for 14 days relative to control; format: functional; parameters: scale not given: the % may be the effect or the level left; how it was run: as §2
Rattus norvegicus [14] = test: Toxicity in Sprague-Dawley rat assessed as mortality at 0.125 % compound administered in diet for 14 days relative to control; format: organism-based; conditions: in vivo, po, 336 h
How it was run: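 Compound mixed into rat feed and given ad libitum for 14 days; control groups received feed alone. At the end of the period, animals were weighed and killed by decapitation, blood was collected, and the liver was removed and weighed.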

SMILES	Activity (Rattus norvegicus [1])	Activity (Rattus norvegicus [2])	Activity (Rattus norvegicus [3])	Activity (Rattus norvegicus [8])	Activity (Rattus norvegicus [11])	other results
CCCC(Sc1cc(C(C)(C)C)c(O)c(C(C)(C)C)c1)C(=O)O (configuration not stated)	30%	-3%	-72%			
CCCCC(Oc1cc(C(C)(C)C)c(O)c(C(C)(C)C)c1)C(=O)OCC (configuration not stated)	10%	-13%	-28%			
CCCCCC(C)(Sc1cc(C(C)(C)C)c(O)c(C(C)(C)C)c1)C(=O)O (configuration not stated)	10%	-10%	-60%			
CCCCC(Sc1ccc(Cl)cc1)C(=O)O (configuration not stated)	0%	-16%	-41%			deltaRm [4]: 0.25
CCCCC(Sc1cc(C(C)(C)C)c(O)c(C(C)(C)C)c1)C(=O)O (racemic)	10%	-32%	-66%	-69%	-30%	Activity (Rattus norvegicus [5]): 20%; Activity (Rattus norvegicus [6]): -28%; Activity (Rattus norvegicus [7]): -21%; LD50 [9]: 7200 mg/kg; LD50 [10]: 5000 mg/kg; deltaRm [4]: 0.96; Activity (Rattus norvegicus [12]): -61%; Activity (Rattus norvegicus [13]): -35%
CCCCC(Sc1ccccc1)C(=O)O (configuration not stated)	0%	-16%	-37%			deltaRm [4]: 0
CCCC(C)(Sc1cc(C(C)(C)C)cc(C(C)(C)C)c1)C(=O)O (configuration not stated)	40%	-29%	-80%			
CCCCCC(Sc1cc(C(C)(C)C)c(O)c(C(C)(C)C)c1)C(=O)O (configuration not stated)				-53%	-24%	Activity (Rattus norvegicus [5]): 10%
CCCCC(Sc1cc(C2CCCC2)c(O)c(C2CCCC2)c1)C(=O)O (configuration not stated)	Non-toxic	-11%	-16%			deltaRm [4]: 0.94
CC(C)(Sc1cc(C(C)(C)C)c(O)c(C(C)(C)C)c1)Sc1cc(C(C)(C)C)c(O)c(C(C)(C)C)c1 [PROBUCOL]				-33%	38%	Activity (Rattus norvegicus [5]): 0%
CCCCCC(C)(Sc1cc(C(C)(C)C)cc(C(C)(C)C)c1)C(=O)O (configuration not stated)	20%	-27%	-73%			
CCC(C)(Sc1cc(C(C)(C)C)c(O)c(C(C)(C)C)c1)C(=O)O (configuration not stated)				-80%	-32%	Activity (Rattus norvegicus [5]): 40%
CC(C)(C)c1cc(SCC(=O)O)cc(C(C)(C)C)c1O					-16%	
CC(C)(Sc1cc(C(C)(C)C)cc(C(C)(C)C)c1)C(=O)O	30%	-31%	-63%			
CCCC(Sc1cc(C(C)(C)C)c(O)c(C(C)(C)C)c1)C(=O)OCC (configuration not stated)				-54%	0%	Activity (Rattus norvegicus [5]): 0%
CCCCC(Sc1ccc(OC)cc1)C(=O)O (configuration not stated)	0%	-12%	-45%			deltaRm [4]: 0.08
CCCC(C)(Sc1cc(C(C)(C)C)c(O)c(C(C)(C)C)c1)C(=O)O (configuration not stated)	30%	12%	-55%			
CCCCC(Sc1ccc(Br)c(C)c1)C(=O)O (configuration not stated)	20%	-17%	-49%			deltaRm [4]: 0.51
CCCCC(C(=O)O)S(=O)(=O)c1cc(C(C)(C)C)c(O)c(C(C)(C)C)c1 (configuration not stated)	20%	-14%	-36%	-44%	-17%	

SMILES	Activity (Rattus norvegicus [1])	Activity (Rattus norvegicus [2])	Activity (Rattus norvegicus [3])	Activity (Rattus norvegicus [8])	Activity (Rattus norvegicus [11])	other results
CC(Oc1cc(C(C)(C)C)c(O)c(C(C)(C)C)c1)C(=O)O (configuration not stated)						Activity (Rattus norvegicus [14]): Toxic
CCC(Sc1cc(C(C)(C)C)c(O)c(C(C)(C)C)c1)C(=O)O (configuration not stated)				-74%	-37%	Activity (Rattus norvegicus [5]): 40%
CC(C)(Sc1cc(C(C)(C)C)c(O)c(C(C)(C)C)c1)C(=O)O				-66%	-21%	Activity (Rattus norvegicus [5]): 40%
CCCCC(Sc1cc(C2CCCCC2)c(O)c(C2CCCCC2)c1)C(=O)O (configuration not stated)	Non-toxic	-3%	5%			deltaRm [4]: 1.1
CCC(Oc1cc(C(C)(C)C)c(O)c(C(C)(C)C)c1)C(=O)O (configuration not stated)		6%	38%			
CC(C)(C)c1cc(OCC(=O)O)cc(C(C)(C)C)c1O		13%	-50%			
CCOC(=O)C(C)(C)Oc1ccc(Cl)cc1 [CLOFIBRATE]				-50%	-28%	Activity (Rattus norvegicus [5]): 20%
CCOC(=O)C(CC)Sc1cc(C(C)(C)C)c(O)c(C(C)(C)C)c1 (configuration not stated)		13%	-43%	-55%	-5%	Activity (Rattus norvegicus [5]): 10%
CCCCC(C(=O)OCC)c1cc(C(C)(C)C)c(O)c(C(C)(C)C)c1 (configuration not stated)		-2%	-10%			
CCCCC(Sc1ccc(C)cc1)C(=O)O (configuration not stated)	0%	-11%	-23%			deltaRm [4]: 0.23
CCCCCCC(C)(Sc1cc(C(C)(C)C)c(O)c(C(C)(C)C)c1)C(=O)O (configuration not stated)	10%	17%	-73%			
CCCCCCC(C)(Sc1cc(C(C)(C)C)cc(C(C)(C)C)c1)C(=O)O (configuration not stated)	30%	-38%	-68%			
CCCCC(C)(Sc1cc(C(C)(C)C)c(O)c(C(C)(C)C)c1)C(=O)O (configuration not stated)	20%	8%	-66%			
CCCCC(Sc1cc(C(C)(C)C)cc(C(C)(C)C)c1)C(=O)O (configuration not stated)	20%	-23%	-58%	-41%	-20%	deltaRm [4]: 1.18
CC(Sc1cc(C(C)(C)C)c(O)c(C(C)(C)C)c1)C(=O)O (configuration not stated)				-78%	-32%	Activity (Rattus norvegicus [5]): 30%
CCOC(=O)C(C)(C)Sc1cc(C(C)(C)C)c(O)c(C(C)(C)C)c1				-60%	-23%	Activity (Rattus norvegicus [5]): 20%
CCCCC(Oc1cc(C(C)(C)C)c(O)c(C(C)(C)C)c1)C(=O)O (configuration not stated)	20%	-7%	-38%			
CCCCC(C(=O)O)c1cc(C(C)(C)C)c(O)c(C(C)(C)C)c1 (configuration not stated)		-20%	-24%			
